≈ marks a conversion by molar mass, not a printed value. Calls of active or inactive are those of the source. The rule behind the calls is not given here. Bridge positions count the residues as written; N and C are the ends. Peptide text beside a SMILES is read from it. I, II: the chains in the order shown. Where only a bound is given, the exact number is not on record here.

The values below come from ChEMBL document CHEMBL1151419, “Antimicrobial effect of halocidin-derived peptide in a mouse model of Listeria infection” (Antimicrob Agents Chemother, 2007).

The test system of data set [1] is Listeria monocytogenes. Briefly: Antimicrobial activity against Listeria monocytogenes ATCC 19111 infected in BALB/c mouse at 4 mg/kg, iv in presence of increasing concentration of mannan. The class given is functional, organism-based. On the set-up: dose 4 mg/kg.
A short description of data set [2]: Stability in human serum assessed as half life at 1 mg/ml. It is filed as ADME, cell-free.
Data set [3] relates to Listeria monocytogenes. Nature of the data set: Antimicrobial activity against Listeria monocytogenes ATCC 19111 infected in BALB/c mouse assessed as survival of mouse at 4 mg/kg, iv administered 2 hrs after bacterial challenge measured after 15 days. It is filed as functional. The method, boiled down: (§1)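 L. monocytogenes grown 18 h at 37°C in brain heart infusion broth and frozen at –80°C; viability checked by plating. Mice infected via tail vein with 2 x 10^5 bacteria each. A single 4 mg/kg i.v. dose in 100 µl PBS was given immediately or 2 h after infection; PBS vehicle controls. Ten mice per group; survivors counted daily for 15 days.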

Data set [4] in a line: Toxicity in human erythrocytes assessed as hemolysis at 50 ug/ml relative to Triton X-100. It is filed as cell-based, Erythrocyte. Conditions: read-out: Activity. The method, boiled down: (§2)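 Peptide (20 µl) was mixed with 180 µl of a 2.5% (vol/vol) human RBC suspension in PBS and incubated 30 min at 37°C. PBS was added and samples centrifuged 3 min at 10,000 x g; supernatant A540 was read. Hemolysis was expressed relative to a peptide-free PBS blank and 1% Triton X-100 as 100%.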

Data set [5] concerns Enterococcus faecium. Briefly: Antimicrobial activity against vancomycin-resistant Enterococcus faecium CCARM 5029 after 18 hrs by broth microdilution assay. The class given is functional. As to conditions: CCARM 5029, 18 h. An outline of the steps: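 Broth microdilution (modified CLSI). Overnight stationary-phase Mueller-Hinton broth cultures diluted to 2 x 10^5 CFU/ml final. Peptide serially twofold diluted in 0.01% acetic acid (stock series 640 down to 10 µg/ml); 11 µl added to 100 µl of bacteria. After 18 h at 37°C, MIC taken as the lowest concentration preventing visible turbidity.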

For data set [6], the system named is Staphylococcus aureus. Briefly: Antimicrobial activity against methicillin-resistant Staphylococcus aureus CCARM 3695 treated with sample containing 25 to 200 ug/ml drug incubated with PBS for 10 mins measured after 3 hrs by radial diffusion assay. The class given is functional, organism-based. An outline of the steps: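 Serum-free radial diffusion. Peptide in PBS alone (200 µg/ml control) held 10 min at 37°C; 5 µl placed in 3-mm wells. Underlay: pH 7.4 agarose, phosphate/citrate, 0.3 mg/ml TSB, mid-log MRSA 4 x 10^6 CFU/ml. After 3 h at 37°C, TSB-agarose overlay, incubated overnight. Clear-zone diameter read to 0.1 mm (1 mm = 10 units).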

The test system of data set [7] is Listeria monocytogenes. Nature of the data set: Antimicrobial activity against Listeria monocytogenes ATCC 19111 infected in BALB/c mouse assessed as survival of mouse at 4 mg/kg, iv administered immediately after bacterial challenge measured after 15 days. It is filed as functional. Conditions: ATCC 19111, 360 h. An outline of the steps: as §1
Data set [8] relates to Liver. Nature of the data set: Drug penetration in BALB/c mouse liver infected with CFSE-labeled Listeria monocytogenes ATCC 19111 at 200 ug, iv by laser scanning confocal microscopy. It is filed as ADME, organism-based. Conditions: in vivo. An outline of the steps:
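Listeria was labeled with 5 µM CFSE for 20 min at 37°C in darkness and washed. Mice received 4 x 10^8 cells by tail vein, then immediately 200 µg peptide in 100 µl PBS i.v., or PBS only. Livers were taken 10 min later. Frozen 6-µm sections were stained with cross-reacting rabbit anti-18Hc antiserum (1:200) and Cy3 goat anti-rabbit IgG, then imaged by laser scanning confocal microscopy.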

Data set [9] concerns Staphylococcus aureus. Briefly: Antimicrobial activity against methicillin-resistant Staphylococcus aureus CCARM 3695 treated with sample containing 25 to 200 ug/ml drug incubated with PBS containing 50% normal human serum for 10 mins measured after 3 hrs by radial diffusion assay. The class given is functional, organism-based. An outline of the steps:
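Normal human serum from three donors, heat-treated 30 min at 56°C. Peptide at 25–200 µg/ml in PBS with 50% serum, held 10 min at 37°C; 5 µl placed in 3-mm wells. Underlay: 1% agarose, 9 mM phosphate, 1 mM citrate, 0.3 mg/ml TSB, pH 7.4, with 4 x 10^6 CFU/ml mid-log MRSA. After 3 h at 37°C, overlaid (1% agarose, 6% TSB), incubated overnight. Clear zones in units (1 mm = 10 units); triplicate means.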

Data set [10] is described as follows: Toxicity in human erythrocytes assessed as hemolysis at 25 ug/ml relative to Triton X-100. The class given is cell-based, Erythrocyte. Conditions: read-out: Activity. The method, boiled down: as §2
Data set [11] in a line: Toxicity in human erythrocytes assessed as hemolysis at 100 ug/ml relative to Triton X-100. As to conditions: read-out: Activity. It is filed as cell-based, Erythrocyte. An outline of the steps: as §2
For data set [12], the system named is Enterococcus faecium. Briefly: Antimicrobial activity against vancomycin-resistant Enterococcus faecium CCARM 5029 after 18 hrs by broth microdilution assay in presence of 150 mM NaCl. The class given is functional. Conditions: CCARM 5029, 18 h. The method, boiled down: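 Same broth microdilution, but the medium was Mueller-Hinton broth supplemented with 150 mM NaCl. Inoculum 2 x 10^5 CFU/ml final. Peptide twofold series in 0.01% acetic acid (stocks 640 to 10 µg/ml). After 18 h at 37°C, MIC read as the lowest concentration with no visible growth.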
A general note: Broth dilution looks for growth in wells or tubes with falling amounts of substance.

Data set [13] has as its system Listeria monocytogenes. Briefly: Antimicrobial activity against Listeria monocytogenes ATCC 19111 infected in BALB/c mouse assessed as reduction in number of recovered CFU in liver at 100 ug, iv measured after 3 days. It is filed as functional, organism-based. The method, boiled down:
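Mice were infected i.v. with L. monocytogenes and immediately given 100 µg peptide in 100 µl PBS i.v.; PBS alone served as control. On days 1 and 3, liver and spleen were homogenized in PBS/0.1% BSA, serially diluted, and plated on TSA with 5% sheep blood. Colonies were counted after 18 h at 37°C. Three independent experiments; mean ± SD.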

The subject of data set [14] is Staphylococcus aureus. Briefly: Antimicrobial activity against methicillin-resistant Staphylococcus aureus CCARM 3695 treated with supernatant containing 2 mg drug incubated for 10 mins with PBS centrifuged for 3 hrs by radial diffusion assay. The class given is functional, organism-based. An outline of the steps: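 2 mg peptide incubated 10 min at 37°C in 2 ml PBS, either serum-free or with 50% heat-treated normal human serum. Spun 3 h at 295,000 x g, 4°C. Then 5 µl of supernatant tested by radial diffusion against mid-log MRSA (4 x 10^6 CFU/ml underlay, 3 h at 37°C, overlay, overnight); clear zones measured.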

The nature of data set [15]: Stability in human serum assessed as drug remaining at 1 mg/ml after 8 hrs. It is filed as ADME, cell-free. Conditions: read-out: Stability. An outline of the steps: (§3)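 At 0, 2, 4 and 8 h, 200-µl aliquots were quenched with 20 µl of 1% TFA, held 10 min at 4°C, and centrifuged. Remaining peptide was quantified by HPLC peak area relative to the unincubated sample. Triplicate runs.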

In data set [16] the test system is Listeria monocytogenes. Nature of the data set: Antimicrobial activity against Listeria monocytogenes ATCC 19111 after 18 hrs by broth microdilution assay in presence of 150 mM NaCl. It is filed as functional. Conditions: ATCC 19111, 18 h. An outline of the steps:
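Bacteria were grown overnight to stationary phase in Mueller-Hinton broth at 37°C and diluted to 2 x 10^5 CFU/ml. Line 3 used MHB plus 150 mM NaCl. Peptide stock (640 µg/ml in 0.01% acetic acid) was twofold serially diluted to 10 µg/ml, and 11 µl was added per 100 µl of cells. Turbidity was read after 18 h at 37°C; MIC was the minimum concentration visibly inhibiting growth.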

The test system of data set [17] is Listeria monocytogenes. Nature of the data set: Antimicrobial activity against Listeria monocytogenes ATCC 19111 infected in BALB/c mouse at 4 mg/kg, iv in presence of increasing concentration of LTA. It is filed as functional, organism-based. On the set-up: dose 4 mg/kg.
Data set [18] in a line: Stability in human serum assessed as drug remaining at 1 mg/ml after 4 hrs. As to conditions: read-out: Stability. It is filed as ADME, cell-free. The method, boiled down: as §3

Regarding `CC(C)C[C@H](NC(=O)CNC(=O)[C@H](Cc1cnc[nH]1)NC(=O)[C@H](Cc1cnc[nH]1)NC(=O)[C@H](CC(C)C)NC(=O)[C@H](CC(C)C)NC(=O)[C@H](C)N)C(=O)N[C@@H](CC(N)=O)C(=O)N[C@@H](CSSC[C@H](NC(=O)[C@H](CC(N)=O)NC(=O)[C@H](CC(C)C)NC(=O)CNC(=O)[C@H](Cc1cnc[nH]1)NC(=O)[C@H](Cc1cnc[nH]1)NC(=O)[C@H](CC(C)C)NC(=O)[C@H](CC(C)C)NC(=O)[C@H](C)NC(=O)[C@H](CC(N)=O)NC(=O)[C@H](CC(C)C)NC(=O)[C@H](Cc1c[nH]c2ccccc12)NC(=O)[C@@H](N)CCCCN)C(=O)N[C@@H](C)C(=O)N[C@@H](CCCCN)C(=O)NCC(=O)N[C@H](C(=O)N[C@@H](CC(C)C)C(=O)N[C@@H](C)C(=O)O)C(C)C)C(=O)N[C@@H](C)C(=O)N[C@@H](CCCCN)C(=O)NCC(=O)N[C@H](C(=O)N[C@@H](CC(C)C)C(=O)N[C@@H](C)C(=O)O)C(C)C` (I: H-KWLNALLHHGLNCAKGVLA-OH / II: H-ALLHHGLNCAKGVLA-OH; disulfide I:13-II:9), the outcome in data set [1], in data set [6], in data set [9], in data set [13] and in data set [14] was Active. Moreover, the half-life (usually the time in which the quantity being followed falls by half) at 1 mg/ml in data set [2] was 6 h. Besides, the results for the survival at 4 mg/kg in [3] and in data set [7] were 50% and 90%, respectively. The hemolysis at 50 ug/ml in data set [4] was 4.5%. Besides, the MIC (as a rule, the lowest concentration that inhibits growth of the organism) in data set [5] was found to be 8 µg/mL (≈ 2.24 µM); in data set [12] it was 8 µg/mL; in data set [16], 16 µg/mL. The result in data set [8] was Active. The hemolysis at 25 ug/ml in data set [10] turned out to be 2.3%. In data set [11], the hemolysis at 100 ug/ml was 8.5%. Also, the remaining at 8 h, 1 mg/ml in data set [15] was 39%. For the same compound, the result in data set [17] was inactive. In data set [18], the remaining at 4 h, 1 mg/ml is more than 70%.
